Activity calls are given as the source filed them. No cut-off for these calls is given here.
What was measured:
[1] = test system: MDA-MB-231; test: Antiproliferative activity against human MDA-MB-231 cells under normoxic condition; assay type: functional, cell-based
Method in brief: (§1)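 Human prostate (DU145, PC-3) and breast (MCF-7, MDA-MB-231, T47D) carcinoma cells were grown in DMEM/F12 with 10% FCS and Pen/Strep. They were seeded at 30,000 cells/well and left overnight. Compound was added with DMSO up to 0.6% final, and plates went 48 h at 37 °C, hypoxic (1% O2:5% CO2:94% N2) or normoxic (5% CO2:95% air). Read-out was neutral red, A540 corrected at 630 nm, in quadruplicate.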

[2] = test system: PC-3; test: Antiproliferative activity against human PC3 cells under normoxic condition; assay type: functional, cell-based; method in brief: as §1
[3] = test system: T47D; test: Antiproliferative activity against human T47D cells under normoxic condition; assay type: functional, cell-based; method in brief: as §1
[4] = test system: PC-3; test: Antiproliferative activity against human PC3 cells under hypoxic condition; assay type: functional, cell-based; method in brief: as §1
[5] = test system: MCF7; test: Antiproliferative activity against human MCF7 cells under hypoxic condition; assay type: functional, cell-based; method in brief: as §1
[6] = test system: DU-145; test: Antiproliferative activity against human DU145 cells under hypoxic condition; assay type: functional, cell-based; method in brief: as §1
[7] = test system: MDA-MB-231; test: Antiproliferative activity against human MDA-MB-231 cells under hypoxic condition; assay type: functional, cell-based; method in brief: as §1
[8] = test system: DU-145; test: Antiproliferative activity against human DU145 cells under normoxic condition; assay type: functional, cell-based; method in brief: as §1
[9] = test system: T47D; test: Antiproliferative activity against T47D cells at 12. 7 uM; assay type: functional, Homo sapiens
[10] = species: Homo sapiens; test: Inhibition of hypoxia-induced HIF1 activation at 12. 7 uM
Method in brief: (§2)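 HIF-1 activity was read in transfected cells by a luciferase reporter after a 16 h compound exposure under hypoxia (1% O2:5% CO2:94% N2). Normoxic (5% CO2:95% air) and hypoxia-mimetic (10 µM 1,10-phenanthroline) conditions were run alongside.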

[11] = test system: MCF7; test: Antiproliferative activity against human MCF7 cells under normoxic condition; assay type: functional, cell-based; method in brief: as §1
[12] = test system: T47D; test: Antiproliferative activity against human T47D cells under hypoxic condition; assay type: functional, cell-based; method in brief: as §1
[13] = species: Homo sapiens; test: Inhibition of hypoxia induced HIF-1 activation at 1.27 uM; method in brief: as §2
[14] = test system: T47D; test: Antiproliferative activity against T47D cells after 16 hrs at 12. 7 uM; assay type: functional, Homo sapiens
[15] = test system: T47D; test: Antiproliferative activity against T47D cells at 1.27 uM; assay type: functional, cell-based; conditions: Homo sapiens
[16] = test system: MDA-MB-231; test: Antiproliferative activity against human MDA-MB-231 cells at 0.3 uM; assay type: functional, cell-based; method in brief: as §1

Row | Structure (SMILES) | IC50 [1] | IC50 [2] | IC50 [3] | IC50 [4] | IC50 [5] | IC50 [6] | IC50 [7] | IC50 [8] | Activity [9] | inhibition [10] | IC50 [11] | IC50 [12] | Activity [13] | Activity [14] | Activity [15] | Activity [16]
1 | C=C1CCCC(C)(C)C1CCC(C)CCC[C@@]1(C)CC[C@H]([C@H](C)C(=O)OC)OO1 (relative stereo) [DIACARNOXIDE A] | 17.8 µM | > 30 µM | 14.7 µM | > 30 µM | > 30 µM | > 30 µM | 17.8 µM | > 30 µM | <=30% | < 30% | > 30 µM | 26.9 µM |  |  |  | 
2 | C=C1CCCC(C)(C)C1CCC(C)CCC[C@@]1(C)CC[C@H]([C@H](C)C(=O)O)OO1 (relative stereo) [DIACARNOXIDE B] | 13.3 µM | 16.7 µM | 5.6 µM | 12.9 µM | 6.6 µM | 5.3 µM | 5.6 µM | 6.6 µM |  | 95% | 13.8 µM | 6 µM | inactive | 97% | inactive | Active
3 | COC(=O)[C@@H](C)[C@H]1CC[C@](C)(CCCC(C)CCC2=C(C)CCCC2(C)C)OO1 (relative stereo) [DIACARNOXIDE C] |  |  |  |  |  |  |  |  | <=30% | < 30% |  |  |  |  |  | 
4 | COC(=O)[C@@H](C)[C@H]1CC[C@](C)(CCC/C(C)=C/CC2C(C)=CCCC2(C)C)OO1 (relative stereo) [DIACARNOXIDE D] |  |  |  |  |  |  |  |  | <=30% | < 30% |  |  |  |  |  | 
